Source: ChEMBL document CHEMBL2203111, “An Hsp90 modulator that exhibits a unique mechanistic profile” (Bioorg Med Chem Lett, 2012)
Calls of active or inactive are those of the source. The calls are words filed in the database; no cut-off is given here. *1 amine or outer side, *2 acyl side, *3 side chain or, on linkers, in order; H or OH if unused. Where a SMILES comes first, the peptide text is derived from it. [ ]: non-standard residue; d: D form. X1 = O=C([C@H](N[*:1])[C@H](OCc1ccccc1)c1ccccc1)[*:2]; NMeV = CN[C@H](C(=O)O)C(C)C

Legend:
HCT-116 [1] = assay: Induction of apoptosis in human HCT116 cells assessed as PARP cleavage after 24 hrs by Western blotting analysis; assay type: functional, cell-based
Summary of the method: (§1)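 HCT116 cells treated 24 hrs with compound at 0–50 µM; cell lysates analyzed by Western blot for full-length PARP (~113 kDa) and cleaved fragments, full-length PARP quantified relative to untreated cells.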

HCT-116 [2] = assay: Induction of apoptosis in human HCT116 cells assessed as PARP cleavage at 50 uM after 24 hrs by Western blotting analysis; assay type: functional; summary of the method: as §1
[3] = Inhibition of binding of recombinant HSP90 to his-tagged HER2 up to 10 uM by Western blotting analysis
[4] = Inhibition of binding of recombinant HSP90 to his-tagged Akt up to 10 uM by Western blotting analysis
[5] = Competitive binding affinity to N-middle domain of HSP90 expressed in BL21(DE)3 Escherichia coli cells after 1 hr by immunoblotting analysis in the presence of 2-chlorobenzyl 4-((2R,5S,8S,11S,14R)-11,14-dibenzyl-8-isobutyl-5-isopropyl-13-methyl-3,6,9,12,15-pentaoxo-1,4,7,10,13-pentaazacyclopentadecan-2-yl)butylcarbamate
[6] = target: T1, Heat shock protein HSP90 (Homo sapiens) (UniProt P07900+P08238); assay: Binding affinity to HSP90 in human HCT116 cells assessed as increase in staining intensity in cytosol at 5 uM after 72 hrs by immunofluorescence staining analysis; assay type: cell-based; conditions: HCT-116
Summary of the method: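 HCT116 colon cancer cells treated 72 hours (DMSO as vehicle control, 17-AAG as reference Hsp90 inhibitor); Hsp90 visualized by immunofluorescence with a polyclonal anti-Hsp90 antibody, cytosolic staining intensity compared with DMSO-treated cells.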

[7] = Binding affinity to N-middle domain of HSP90 expressed in BL21(DE)3 Escherichia coli cells at 5 uM after 2 hrs by Western blotting method based pull down assay
[8] = target: Glyceraldehyde-3-phosphate dehydrogenase (Homo sapiens) (UniProt P04406); assay: Binding affinity to glyceraldehyde-3-phosphate dehydrogenase in human HCT116 cell lysates at 0.6 uM after 1 hr using coomassie blue staining by SDS-PAGE based pull down assay; conditions: HCT-116
Chain of Glyceraldehyde-3-phosphate dehydrogenase (Homo sapiens) (P04406 2-335 limits assumed): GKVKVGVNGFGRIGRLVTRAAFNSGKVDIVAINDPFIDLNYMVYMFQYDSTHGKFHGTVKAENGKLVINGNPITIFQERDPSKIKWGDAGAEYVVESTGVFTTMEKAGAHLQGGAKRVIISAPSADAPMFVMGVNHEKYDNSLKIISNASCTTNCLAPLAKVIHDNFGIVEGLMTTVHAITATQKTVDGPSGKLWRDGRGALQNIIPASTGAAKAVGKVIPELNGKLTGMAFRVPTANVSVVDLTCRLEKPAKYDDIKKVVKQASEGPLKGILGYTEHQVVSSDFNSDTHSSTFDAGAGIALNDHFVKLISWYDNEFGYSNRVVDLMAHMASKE
Summary of the method: (§2)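 Biotinylated probe incubated with HCT116 cell lysate; neutravidin-agarose beads added to capture probe with bound proteins, beads washed ten times, proteins eluted in sample buffer and resolved by gel/Western blot. Controls: PEGylated biotin linker alone and DMSO.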

HCT-116 [9] = assay: Binding affinity to beta tubulin in human HCT116 cell lysates at 0.6 uM after 1 hr using coomassie blue staining by SDS-PAGE based pull down assay; assay type: cell-free; summary of the method: as §2
Myosin-9 (Homo sapiens) = Myosin-9 (Homo sapiens) (UniProt P35579); assay: Binding affinity to myosin-9 in human HCT116 cell lysates at 0.6 uM after 1 hr using coomassie blue staining by SDS-PAGE based pull down assay; conditions: HCT-116; summary of the method: as §2
Chain of Myosin-9 (Homo sapiens) (P35579 whole entry): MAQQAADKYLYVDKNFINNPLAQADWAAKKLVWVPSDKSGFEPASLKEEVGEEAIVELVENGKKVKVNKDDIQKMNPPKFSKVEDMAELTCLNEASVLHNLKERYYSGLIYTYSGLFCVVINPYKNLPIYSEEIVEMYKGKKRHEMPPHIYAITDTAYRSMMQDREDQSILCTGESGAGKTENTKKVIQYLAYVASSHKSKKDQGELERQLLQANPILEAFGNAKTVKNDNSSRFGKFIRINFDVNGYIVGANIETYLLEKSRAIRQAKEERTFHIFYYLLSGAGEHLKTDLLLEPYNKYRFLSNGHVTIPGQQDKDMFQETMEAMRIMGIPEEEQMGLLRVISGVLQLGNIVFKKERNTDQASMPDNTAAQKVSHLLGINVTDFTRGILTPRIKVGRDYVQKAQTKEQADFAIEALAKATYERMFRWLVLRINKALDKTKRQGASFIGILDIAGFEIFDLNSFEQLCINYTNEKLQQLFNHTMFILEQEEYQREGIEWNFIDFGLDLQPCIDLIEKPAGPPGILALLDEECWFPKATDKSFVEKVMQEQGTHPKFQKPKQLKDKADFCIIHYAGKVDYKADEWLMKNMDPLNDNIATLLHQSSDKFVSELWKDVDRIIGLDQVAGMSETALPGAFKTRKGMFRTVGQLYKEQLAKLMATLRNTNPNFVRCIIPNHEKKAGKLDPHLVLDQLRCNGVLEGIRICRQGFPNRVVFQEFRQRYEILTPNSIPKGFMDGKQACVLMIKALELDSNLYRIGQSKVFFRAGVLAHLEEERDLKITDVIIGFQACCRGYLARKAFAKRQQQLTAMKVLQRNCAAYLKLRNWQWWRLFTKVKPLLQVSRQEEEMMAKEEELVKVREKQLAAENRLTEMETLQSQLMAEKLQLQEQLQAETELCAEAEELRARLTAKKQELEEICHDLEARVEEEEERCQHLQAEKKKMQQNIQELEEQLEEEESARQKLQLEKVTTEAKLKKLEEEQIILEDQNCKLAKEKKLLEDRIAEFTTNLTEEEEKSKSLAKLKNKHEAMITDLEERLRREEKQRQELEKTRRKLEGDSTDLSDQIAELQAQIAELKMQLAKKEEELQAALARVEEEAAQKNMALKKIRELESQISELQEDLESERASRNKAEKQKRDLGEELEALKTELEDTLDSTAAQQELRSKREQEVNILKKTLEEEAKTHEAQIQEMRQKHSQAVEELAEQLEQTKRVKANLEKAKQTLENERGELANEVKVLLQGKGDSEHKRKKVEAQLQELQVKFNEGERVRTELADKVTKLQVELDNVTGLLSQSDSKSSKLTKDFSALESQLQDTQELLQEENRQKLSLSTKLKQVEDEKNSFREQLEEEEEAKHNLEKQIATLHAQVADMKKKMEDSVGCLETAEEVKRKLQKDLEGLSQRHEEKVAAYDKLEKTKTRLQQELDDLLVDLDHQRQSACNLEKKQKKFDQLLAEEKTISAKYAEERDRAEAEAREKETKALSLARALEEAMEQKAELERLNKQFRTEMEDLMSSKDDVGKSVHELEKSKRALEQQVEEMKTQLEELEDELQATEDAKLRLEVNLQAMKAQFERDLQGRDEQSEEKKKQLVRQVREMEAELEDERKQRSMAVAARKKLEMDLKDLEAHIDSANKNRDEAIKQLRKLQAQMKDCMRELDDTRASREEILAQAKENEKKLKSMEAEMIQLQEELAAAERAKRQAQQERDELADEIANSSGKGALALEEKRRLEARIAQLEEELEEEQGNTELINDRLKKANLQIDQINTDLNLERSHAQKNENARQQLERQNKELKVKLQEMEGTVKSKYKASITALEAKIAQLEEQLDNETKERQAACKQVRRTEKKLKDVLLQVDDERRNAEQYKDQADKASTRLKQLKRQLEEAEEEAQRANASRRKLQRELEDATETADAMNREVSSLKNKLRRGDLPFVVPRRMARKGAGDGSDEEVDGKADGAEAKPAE

[10] = target: T1, Heat shock protein HSP90 (Homo sapiens); assay: Binding affinity to HSP90 in human HCT116 cell lysates at 0.6 uM after 1 hr by Western blot based pull down assay; assay type: protein assay; conditions: HCT-116; summary of the method: as §2
[11] = target: T1, Heat shock protein HSP90 (Homo sapiens); assay: Binding affinity to HSP90 in human HCT116 cell lysates at 0.6 uM after 1 hr using coomassie blue staining by SDS-PAGE based pull down assay; assay type: protein assay; conditions: HCT-116; summary of the method: as §2
HCT-116 [12] = assay: Binding affinity to actin in human HCT116 cell lysates at 0.6 uM after 1 hr using coomassie blue staining by SDS-PAGE based pull down assay; assay type: cell-free; summary of the method: as §2

inhibition [3] | inhibition [4] | IC50 [5] [µM] | Activity [6] | Activity [8] | Activity (Myosin-9 (Homo sapiens)) | Activity [10] | Activity [11] | SMILES | Activity (HCT-116 [1]) | Activity (HCT-116 [2]) [%] | Activity [7] | Activity (HCT-116 [9]) | Activity (HCT-116 [12])
inactive | inactive | 6.2 | Active | – | – | – | – | CC(C)C[C@@H]1NC(=O)[C@H](C(C)C)NC(=O)[C@@H](CCCCNC(=O)OCc2ccccc2Cl)NC(=O)[C@@H](Cc2ccccc2)N(C)C(=O)[C@H](Cc2ccccc2)NC1=O | Dose-dependent effect | 48 | – | – | –
– | – | – | – | Active | Active | Active | Active | CC(C)C[C@@H]1NC(=O)[C@H](CCCCNC(=O)CCOCCOCCOCCOCCNC(=O)CCCC[C@@H]2SC[C@@H]3NC(=O)N[C@@H]32)NC(=O)[C@@H](CCCCNC(=O)OCc2ccccc2Cl)NC(=O)[C@@H](Cc2ccccc2)N(C)C(=O)[C@H](Cc2ccccc2)NC1=O | – | – | Active | Active | Active
– | – | 1.9 | Active | – | – | – | – | CC(C)C[C@@H]1NC(=O)[C@H](C(C)C)N(C)C(=O)[C@@H](CC(C)C)NC(=O)[C@@H](Cc2ccccc2)NC(=O)[C@@H]([C@H](OCc2ccccc2)c2ccccc2)NC1=O (cyclo(L[X1][dF][dL][NMeV])) | – | – | – | – | –
– | – | – | – | inactive | inactive | inactive | inactive | CC(C)[C@@H]1NC(=O)[C@@H](CCCCNC(=O)OCc2ccccc2Cl)NC(=O)[C@@H](Cc2ccccc2)N(C)C(=O)[C@H](Cc2ccccc2)NC(=O)[C@H](CCCCNC(=O)CCOCCOCCOCCOCCNC(=O)CCCC[C@@H]2SC[C@@H]3NC(=O)N[C@@H]32)NC1=O | – | – | – | inactive | inactive
